# Source: PubChem (The Scripps Research Institute Molecular Screening Center)
# TAAR1 antagonist: antagonists of human TAAR1; Q96RJ0; CHO RD-HGA16 TAAR1, Fluo-8 calcium fluorescence, antagonist; inhibition, % at 3 µM; actives 1.5% (n = 360,000); AID 624466;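 active means inhibition above a per-plate cutoff, the mean inhibition of test compounds on that plate plus 3 SD, cut at about 49% in these data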;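 further: 0% = DMSO plus EC80 beta-PEA response and 100% = DMSO alone without agonist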
# Target sequence (Q96RJ0 whole entry, looked up): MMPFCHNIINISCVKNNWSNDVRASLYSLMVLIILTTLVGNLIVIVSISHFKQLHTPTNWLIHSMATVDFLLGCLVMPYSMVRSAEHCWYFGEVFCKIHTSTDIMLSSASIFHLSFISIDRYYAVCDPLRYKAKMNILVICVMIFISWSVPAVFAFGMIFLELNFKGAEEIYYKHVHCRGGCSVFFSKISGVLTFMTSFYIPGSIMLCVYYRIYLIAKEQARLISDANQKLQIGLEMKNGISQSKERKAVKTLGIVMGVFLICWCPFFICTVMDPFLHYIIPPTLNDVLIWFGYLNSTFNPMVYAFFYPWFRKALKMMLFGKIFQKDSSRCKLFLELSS
#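 Test system: CHO RD-HGA16 cells bearing hTAAR1 | Reagent: β-PEA, EC80 | Compound dosing: 3 µM, single point | Schedule: Dye loading 75 min at 37 °C, then 30 min room temperature | Signal: Calcium fluorescence with Fluo-8 | Evaluation: Percent inhibition of PEA-evoked calcium signal, max/basal emission ratio | Control set: DMSO-only wells and EC80 β-PEA-stimulated wells | Repeats: Singlicate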
# OX1R antag-1: blocks the human orexin 1 receptor. O43613. OX1R-expressing cells, FRET antagonist read-out. inhibition, % at 6.6 µM. actives 1.8% (n = 330,000); in the data active means inhibition mostly above about 38%, no sharp cut-off; inactive means mostly below about 40%;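 further: 0% = agonist challenge alone and 100% = reference antagonist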
# Target sequence (O43613 whole entry, looked up): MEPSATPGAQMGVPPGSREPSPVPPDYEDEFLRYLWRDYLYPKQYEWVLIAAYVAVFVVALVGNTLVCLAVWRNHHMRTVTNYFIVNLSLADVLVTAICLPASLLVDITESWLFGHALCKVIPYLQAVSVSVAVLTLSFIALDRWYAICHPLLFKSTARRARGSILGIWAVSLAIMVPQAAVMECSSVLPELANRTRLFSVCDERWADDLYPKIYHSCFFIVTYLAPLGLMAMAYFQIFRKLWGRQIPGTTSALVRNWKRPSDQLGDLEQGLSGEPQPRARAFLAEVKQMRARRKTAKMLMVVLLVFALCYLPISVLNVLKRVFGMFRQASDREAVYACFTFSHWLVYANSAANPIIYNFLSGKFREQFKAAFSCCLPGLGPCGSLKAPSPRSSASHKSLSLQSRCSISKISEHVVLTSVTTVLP
# OX1R antag-2: antagonists of human orexin 1 receptor. AID 434989. actives 0.43% (n = 330,000). inhibition, % at 5 µM. CHO/OX1R cells, Fluo-8 calcium fluorescence, orexin A;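 active means inhibition above its plate's threshold, mean inhibition of all tested compounds on the plate plus 3 SD, cut at about 37% in these data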;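 further: 0% = orexin A challenge wells and 100% = SB-334867-A antagonist wells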
# TAAR1 ag: agonists of human TAAR1; CHO RD-HGA16 TAAR1, Fluo-8 calcium fluorescence; vehicle wells 0%, saturating PEA agonist 100%; activation, % at 3 µM; actives 0.99% (n = 360,000);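 active means activation above the mean activation of all test compounds in the run plus 3 SD, cut at about 38% in these data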
#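 Test system: RD-HGA16 (CHO) cells co-expressing Gα16 and hTAAR1 | Doses: Single dose, 3 µM | Schedule: 17-24 h seeding, 75 min 37 °C dye, 30 min RT | Evaluation: % activation from peak over basal fluorescence ratio, DMSO-to-PEA scaled | Technique: Kinetic Fluo-8 calcium fluorescence | Benchmarks: Low control DMSO, high control PEA (EC100)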
# CHO parental Ca: counter-screen: ATP calcium response change in parental CHO cells; parental CHO-K1, ATP-induced calcium, Fluo-8 fluorescence; inhibition, % at 5.6 µM; actives 0.63% (n = 330,000);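 active means inhibition above that plate's mean sample inhibition plus 3 SD, cut at about 26% in these data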;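 further: 0% = ATP-challenged DMSO wells and 100% = DMSO wells without ATP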
#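 Test system: untransfected parental CHO cell line. Compound: one dose, 5.6 µM nominal. Detection: intracellular calcium via Fluo-8 no-wash fluorescent dye. Measure: % inhibition. Benchmarks: ATP-challenged DMSO wells low, unchallenged DMSO wells high.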
# GPR7 antagonist: human neuropeptides B/W receptor 1 antagonism. inhibition, % at 4.4 µM. AID 1861. actives 1.1% (n = 290,000). GPR7-expressing cells, fluorescence antagonist assay. P48145; in the data active means inhibition above about 16%, passing the limit was not always enough;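 further: cells stimulated with the agonist NPW; 0% = agonist with vehicle and 100% = vehicle without agonist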
# TAAR1 ag conf: human TAAR1 agonism, confirmed; shares compounds with TAAR1 ag; CHO RD-HGA16 TAAR1, Fluo-8 calcium fluorescence; scaled: DMSO 0%, maximal phenethylamine 100%; activation, % at 3 µM; actives 82% (n = 2,400);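 active means activation above a cutoff set at the run's mean compound activation plus 3 SD, cut at about 39% in these data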
# Ga16 nonsel ag: nonselective agonism, TAAR1 counter-screen; AID 651787; CHO-Ga16 parental, Fluo-8 calcium fluorescence; normalized to maximal ATP response, DMSO zero; shares compounds with TAAR1 ag; activation, % at 3 µM; actives 50% (n = 2,400);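 active means activation above the run cutoff, the mean activation over all tested wells plus 3 SD, cut at about 12% in these data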;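 further: 0% = DMSO wells and 100% = maximal ATP response on the peak over basal ratio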
# TAAR1 desensitize: counter-screen for human TAAR1 agonists: agonists that desensitize TAAR1; shares compounds with TAAR1 ag; actives 46% (n = 2,400); CHO RD-HGA16 hTAAR1, Fluo-8 calcium, beta-PEA response inhibition; inhibition, % at 3 µM;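 active means inhibition above the run cutoff, the mean inhibition of all test compounds plus 3 SD, cut at about 49% in these data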;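 further: beta-PEA stimulus applied at its EC80; loss of beta-PEA calcium signal after compound pretreatment read as receptor desensitization; 0% = DMSO with beta-PEA at EC80 and 100% = DMSO alone without agonist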
# Ga16 antag count: nonselective Ga16 antagonist in TAAR1 agonist counter-screen | actives 39% (n = 2,400) | inhibition, % at 3 µM | shares compounds with TAAR1 ag | CHO-Ga16 ATP-induced calcium, Fluo-8 fluorescence | AID 651952;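 active means inhibition above the plate's mean compound inhibition plus 3 SD, computed per plate, cut at about 22% in these data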;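 further: 0% = EC80 ATP with DMSO and 100% = DMSO wells without ATP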
# Numbers without * were called inactive; / = no result shown. Hits are enriched below; roughly 4.6% of the tested compounds scored in any of these assays.
SMILES,TAAR1 antagonist,OX1R antag-1,OX1R antag-2,TAAR1 ag,CHO parental Ca,GPR7 antagonist,TAAR1 ag conf,Ga16 nonsel ag,TAAR1 desensitize,Ga16 antag count
COC(=O)[C@]12CCCCC=C1N(Cc1ccccc1)C(=O)[C@H](CC(=O)NCCc1ccccc1OC)C2,56.9*,/,/,70.1*,/,/,91.4*,2.1,76.6*,6.1
CC1CCCC(C)N1C(=O)COC(=O)CNS(=O)(=O)c1ccc2ccccc2c1 (stereo not drawn),-10.5,/,/,1.5,/,/,/,/,/,/
O=C(NCCc1ccc(Cl)cc1)c1ncn[nH]1,-13.4,26.6,1.5,48.1*,-5.0,-1.8,45.6*,3.1,6.7,4.3
C=CCN1C(=O)[C@]2(OCCC=C[C@H]2C)c2cc(OC)ccc21,-26.4,/,/,3.1,/,/,/,/,/,/
O=C(NCC(c1ccco1)N1CCc2ccccc2C1)C(=O)Nc1ccccc1F (stereo not drawn),16.0,43.0,-16.0,46.2*,7.2,/,48.5*,1.8,15.7,17.9
OC(c1cc(F)cc(Cl)c1)c1ncc(-c2ccc(Cl)cc2)[nH]1 (stereo not drawn),41.1,/,/,23.4,/,/,/,/,/,/
CCOC(=O)c1c(C)[nH]c(C)c1S(=O)(=O)NCCc1sccc1C,23.7,25.9,-27.4,53.8*,-25.9,1.7,27.0,0.8,42.0,8.5
COc1ccccc1CCNC(=O)C(=O)NCC1OCCN1S(=O)(=O)c1ccc(C)cc1 (stereo not drawn),37.2,4.3,-12.9,62.7*,-20.5,-0.9,76.4*,1.9,58.1*,4.8
CC(C)c1ccc(CC(=O)N2CCC2(C)C(=O)Nc2cnc3ccccc3c2)cc1 (stereo not drawn),16.7,/,/,5.0,/,/,/,/,/,/
CCCCCCCCN1C(=O)[C@H](CC(=O)NCCc2ccccc2OC)C[C@@]2(C(=O)OC)CC(C)(C)CC=C12,-40.0,/,/,44.1*,/,/,60.1*,2.6,24.0,13.0
NC(=O)COC(=O)c1ccccc1Nc1ccc(SC(F)F)cc1,38.3,28.0,-6.1,43.2*,-4.1,-2.8,6.0,9.4,16.1,16.2
COCCNc1nc(Oc2ccc(CC(=O)OC)cc2)c2sc(-c3ccccc3)cc2n1,-2.1,/,/,0.7,/,/,/,/,/,/
O=C1NCCN(Cc2ccc(Cl)c(F)c2)C1CC(=O)N1CCc2ccccc2C1 (stereo not drawn),10.8,0.1,-16.5,59.9*,-14.3,-4.8,91.8*,0.8,46.3,5.1
CC(Oc1ccc(Cl)cc1Cl)C(=O)Nc1ccc(N2CCN(C)CC2)cc1 (stereo not drawn),5.0,7.8,-16.8,53.2*,-18.4,2.9,59.7*,6.3,31.7,11.5
CC(=O)c1cccc(OCc2cc(C(=O)N(C)Cc3cnccn3)no2)c1,-0.7,0.6,-22.0,2.2,-13.2,-16.1,/,/,/,/
CC(OC(=O)C1=Cc2ccccc2OC1)C(=O)NCC1CCCO1 (stereo not drawn),5.8,/,/,4.5,/,/,/,/,/,/
COc1ccc(S(=O)(=O)N2CCOC2CNC(=O)C(=O)NCCc2c[nH]c3ccccc23)cc1 (stereo not drawn),35.2,14.2,-1.6,16.6,5.4,-7.8,/,/,/,/
CCOc1ccc(S(=O)(=O)N2CCCCC2)cc1NC(=O)Cc1cccc(C(F)(F)F)c1,-1.3,0.1,-6.5,7.5,-9.3,/,/,/,/,/
CN(CCCNC(=O)Cn1c(=O)c2cccn2c2ccccc21)Cc1ccccc1,-14.0,32.7,-17.3,0.6,-22.6,-1.4,/,/,/,/
Cc1ccccc1C(=O)Oc1ccc(-c2csnn2)cc1,21.6,20.2,-2.5,1.4,5.4,-3.5,/,/,/,/
O=C(/C=C/c1cccc(O)c1)c1cccnc1,4.4,19.0,-30.9,6.9,-13.4,-12.2,/,/,/,/
COC(=O)C1=C(C)N(Cc2cccc(C(F)(F)F)c2)C(=NCc2cc(OC)c(OC)c(OC)c2)NC1c1cccc(F)c1 (stereo not drawn),28.8,/,/,31.3,/,/,/,/,/,/
Brc1ccc2ncnc(Nc3cccc4ccccc34)c2c1,1.3,16.1,-33.3,52.8*,-33.8,-10.1,15.3,30.3*,2.2,5.1
c1ccc(-c2cnn3c(-c4ccccc4)c(-c4ccccc4)nc3n2)cc1,63.0*,/,/,76.5*,/,8.1,99.5*,121.0*,83.6*,81.5*
OCC1OC(C(N=Nc2ccccc2)=NNc2ccccc2)C(O)C1O (stereo not drawn),-31.0,/,/,1.3,/,/,/,/,/,/
SMILES,TAAR1 antagonist,OX1R antag-1,OX1R antag-2,TAAR1 ag,CHO parental Ca,GPR7 antagonist,TAAR1 ag conf,Ga16 nonsel ag,TAAR1 desensitize,Ga16 antag count
CNc1cncc(-c2cnn(CC(C)C)c2)n1,-17.7,/,/,3.5,/,/,/,/,/,/
Cc1[nH]c2ccccc2c1C(=O)CN1C(=O)NC(C)(c2ccc(Cl)cc2Cl)C1=O (stereo not drawn),55.2*,13.3,34.4,70.2*,23.0,62.1*,75.2*,38.5*,64.2*,47.7*
COc1cc(OC)c2c(N)c(C#N)c(C(F)(F)C(F)(F)F)nc2c1,-13.9,30.1,-12.1,3.1,-7.6,-22.1,/,/,/,/
NC(=O)[C@@H]1CCCCNc2c(I)cc([N+](=O)[O-])cc2C(=O)N[C@@H](CCC(=O)O)C(=O)N[C@@H](CO)C(=O)N1,15.5,40.7,-0.4,10.7,-7.6,0.3,/,/,/,/
CCn1ncc2c(=O)c(C(=O)c3ccccc3)c[nH]c21,9.1,/,/,-0.8,/,/,/,/,/,/
CCCOc1ccc(C(=O)Nc2cccnc2)cc1,0.9,-2.0,11.4,0.8,-10.1,-6.5,/,/,/,/
CCc1c(C(=O)NCCc2cccc(C)c2)[nH]c(C)c1C(C)=O,26.1,10.4,-19.5,68.2*,-11.4,10.0,53.1*,9.1,25.8,24.3*
CCCCCCc1cc2cc(-c3nnc(-c4ccccc4O)o3)c(=O)oc2cc1O,42.5,11.2,12.2,48.3*,8.0,5.3,48.4*,46.4*,59.4*,60.3*
O=C(Nc1nc(OCC(F)(F)F)cnc1/C=C\c1ccccc1)c1ccccc1,25.5,/,/,-1.4,/,/,/,/,/,/
Cc1ccc(OP(=O)(Nc2c(C)n(C)n(-c3ccccc3)c2=O)Oc2ccc(C)cc2)cc1,5.4,11.1,-32.3,50.3*,-17.1,2.7,27.3,7.6,7.9,5.5
Nc1nc(Nc2ccccc2)nc2ccccc12,90.5*,21.1,-25.9,102.7*,-25.2,1.6,94.9*,6.5,100.3*,9.9
CCOc1ccc(NC(=O)CN(C)C(=O)c2cccc3ccccc23)cc1OCC,-11.8,/,/,2.0,/,/,/,/,/,/
